Here are results for one molecule from ChEMBL document CHEMBL4819017 (Eur J Med Chem, 2021).

The species entered for one data set is Homo sapiens. The data set is described as follows: Selectivity ratio of IC50 for recombinant human GST tagged mTOR (1360 to 2549 residues) expressed in baculovirus expression system to IC50 for human full length p110alpha (1 to 1068 residues) expressed in baculovirus-infected Sf21 cells. The essentials:
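mTOR activity measured by LanthaScreen assay. PI3K-α activity measured by ADP Hunter Plus (ADP accumulation, fluorescence ex 544/em 580 nm), normalized to no-compound control and fitted to a sigmoid dose-response curve. IC50s are the average of two independent experiments. Ratio is mTOR IC50 over PI3K-α IC50.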

A short description of data set [1]: Metabolic stability in rat liver microsomes assessed as parent compound remaining in presence of NADPH regenerating system at 0.5 uM measured after 15 mins by LC-MS/MS analysis. The settings on record: read-out: Stabilty. In kind it is ADME, Microsome. The gist of the method: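 Human, mouse or rat liver microsomes at 0.5 mg/ml protein with compound at 0.5 µM and NADPH-regenerating system, 37 °C with shaking. Control wells contain 0.1 M potassium phosphate instead of the regenerating system. Reaction stopped with acetonitrile/0.1% formic acid, centrifuged, supernatant analyzed by LC-MS/MS. Result is percent parent compound remaining.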
(Microsomes from liver hold many membrane-bound enzymes, among them those of drug oxidation.)

Data set [2] in a line: Half life in BALB/c mouse at 10 mg/kg, po measured for 8 hrs. The settings on record: in vivo. Type of data set: ADME, organism-based. The essentials: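 BALB/c mice dosed I.V. or P.O. at the stated dose; plasma levels followed for 8 h. Parameters from noncompartmental analysis: AUC (h.ng/ml), T1/2 (h), Cl (L/h/Kg), Vd (L/Kg), Cmax (ng/ml), Tmax (h).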

The structures appear in SMILES notation.

What is called half-life is the time needed for the level to fall by half in the phase considered. A lower half-life goes with fast loss. As to `COc1ncc2cc1NS(=O)(=O)c1cccc(c1)C(=O)NCc1cncc(c1)-c1cnc3ccc-2cn13`, the Ratio IC50 in the data set filed under Homo sapiens stood at 4.1. In addition, in data set [1], the remaining at 0.25 h, 0.5 µM was 100%. This molecule also had a half-life in data set [2] of 5.22 h.
